According to ChEMBL document CHEMBL1121802, “Imine analogues of tricyclic antidepressants” (1981):

Columns and labels:
Type in all cases: functional
Mus musculus [1] = test: Compound was tested for antidepressant activity by determining the reversal of tetrabenazine-induced ptosis upon oral administration; 0.9-3.3
In short: (§1)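 Mice given test drug orally; 30 min later challenged with tetrabenazine (methanesulfonate) 32 mg/kg ip in 0.05 M KCl pH 2.0. Scored 1 h after test drug for exploratory activity and ptosis; ptosis antagonism = lid closure <50% in both eyes exactly 2 s after placing mouse facing observer. ED50 calculated by Thompson method.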

Mus musculus [2] = test: Antidepressant activity by determining the decreased exploratory activity in mice upon oral administration; in short: as §1
Mus musculus [3] = test: The effect on excitement was measured in mice following oral administration
In short: (§2)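 Observed at 0.5, 2, 5 and 24 h for ataxia (abnormal gait/imprecise movement), pupil diameter (dissecting microscope, 20×, micrometer), excitement (spontaneous running/jumping) and electroshock protection (corneal electrodes at 2 and 5 h). ED50 by Thompson method.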

Mus musculus [4] = test: The effect on ataxia in mice following oral administration; in short: as §2
Mus musculus [5] = test: The effect on electroshock protection in mice following oral administration; in short: as §2
Mus musculus [6] = test: The effect on 24-hour mortality in mice following oral administration
Mus musculus [7] = test: Effect on pupil dilation was measured in mice upon oral administration; in short: as §2
Mus musculus [8] = test: Compound was tested for antidepressant activity by determining the reversal of tetrabenazine-induced ptosis upon oral administration; 2.7-5.1; in short: as §1
Mus musculus [9] = test: Compound was tested for antidepressant activity by determining the decreased exploratory activity in mice upon oral administration; 7.9-16; in short: as §1
Mus musculus [10] = test: Antidepressant activity by determining the reversal of tetrabenazine-induced ptosis upon oral administration; in short: as §1
Mus musculus [11] = test: Compound was tested for antidepressant activity by determining the reversal of tetrabenazine-induced ptosis upon oral administration; 3.0-73; in short: as §1
Mus musculus [12] = test: Compound was tested for antidepressant activity by determining the decreased exploratory activity in mice upon oral administration; 20-36; in short: as §1
Mus musculus [13] = test: Compound was tested for antidepressant activity by determining the decreased exploratory activity in mice upon oral administration; in short: as §1
Mus musculus [14] = test: Compound was tested for antidepressant activity by determining the reversal of tetrabenazine-induced ptosis upon oral administration; 5.8-15.6; in short: as §1
Mus musculus [15] = test: Compound was tested for antidepressant activity by determining the decreased exploratory activity in mice upon oral administration; 39-238; in short: as §1
Mus musculus [16] = test: Compound was tested for antidepressant activity by determining the reversal of tetrabenazine-induced ptosis upon oral administration; 26-122; in short: as §1
Mus musculus [17] = test: Compound was tested for antidepressant activity by determining the reversal of tetrabenazine-induced ptosis upon oral administration; 37-170; in short: as §1
Mus musculus [18] = test: Compound was tested for antidepressant activity by determining the reversal of tetrabenazine-induced ptosis upon oral administration; 10-57; in short: as §1
Mus musculus [19] = test: Compound was tested for antidepressant activity by determining the decreased exploratory activity in mice upon oral administration; 22-53; in short: as §1
Mus musculus [20] = test: Compound was tested for antidepressant activity by determining the decreased exploratory activity in mice upon oral administration; 16-31; in short: as §1
Mus musculus [21] = test: Compound was tested for antidepressant activity by determining the reversal of tetrabenazine-induced ptosis upon oral administration; 6-21; in short: as §1
Mus musculus [22] = test: Compound was tested for antidepressant activity by determining the decreased exploratory activity in mice upon oral administration; 9.2-17; in short: as §1
Mus musculus [23] = test: Compound was tested for antidepressant activity by determining the reversal of tetrabenazine-induced ptosis upon oral administration; 2.2-6.2; in short: as §1

Row | SMILES | ED50 (Mus musculus [2]) | ED50 (Mus musculus [3]) | ED50 (Mus musculus [4]) | ED50 (Mus musculus [5]) | ED50 (Mus musculus [6]) | ED50 (Mus musculus [7]) | ED50 (Mus musculus [10]) | other results
1 | CN(C)CCCN=C1c2ccccc2C2CC2c2ccccc21 (stereo unspecified) | > 81 mg/kg | > 324 mg/kg | 12 mg/kg | > 324 mg/kg | 200 mg/kg | 12 mg/kg | – | ED50 (Mus musculus [1]): 1.7 mg/kg
2 | CN(C)CC/N=C1\c2ccccc2C2CC2c2ccc(Cl)cc21 (stereo unspecified) | – | 60 mg/kg | 20 mg/kg | 200 mg/kg | 200 mg/kg | 12 mg/kg | – | ED50 (Mus musculus [8]): 3.7 mg/kg; ED50 (Mus musculus [9]): 11.2 mg/kg
3 | CC(=O)N1Cc2ccccc2/C(=N\CCN(C)C)c2ccccc21 | > 125 mg/kg | > 324 mg/kg | 100 mg/kg | > 324 mg/kg | > 324 mg/kg | 200 mg/kg | > 125 mg/kg | –
4 | CN(C)CCCN=C(c1ccccc1)c1ccccc1 | > 125 mg/kg | > 324 mg/kg | 60 mg/kg | > 324 mg/kg | 200 mg/kg | > 324 mg/kg | > 125 mg/kg | –
5 | CN(C)CC/N=C1\c2ccccc2CSc2ccccc21 | – | > 324 mg/kg | 20 mg/kg | > 324 mg/kg | 60 mg/kg | 20 mg/kg | – | ED50 (Mus musculus [11]): 47 mg/kg; ED50 (Mus musculus [12]): 27 mg/kg
6 | CCN(CC)CCN=C1c2ccccc2CCc2ccccc21 | 36 mg/kg | > 324 mg/kg | 20 mg/kg | 200 mg/kg | 60 mg/kg | 36 mg/kg | > 125 mg/kg | –
7 | CN(C)CCCN=c1c2ccccc2ccc2ccccc12 | – | 36 mg/kg | 20 mg/kg | > 324 mg/kg | – | 7 mg/kg | – | ED50 (Mus musculus [13]): > 125 mg/kg; ED50 (Mus musculus [14]): 9.5 mg/kg
8 | NCCCNC1c2ccccc2CCc2ccccc21 | – | > 324 mg/kg | 60 mg/kg | > 324 mg/kg | 200 mg/kg | 60 mg/kg | > 125 mg/kg | ED50 (Mus musculus [13]): > 125 mg/kg
9 | CN(C)CCC/N=C1\c2ccccc2CN(C)c2ccccc21 | – | > 324 mg/kg | 200 mg/kg | > 324 mg/kg | 20 mg/kg | 100 mg/kg | – | ED50 (Mus musculus [15]): 96 mg/kg; ED50 (Mus musculus [16]): 56 mg/kg
10 | CN(C)CCN=C1c2ccccc2C(C)(C)c2ccccc21 | > 125 mg/kg | > 324 mg/kg | 36 mg/kg | > 324 mg/kg | 200 mg/kg | > 324 mg/kg | > 125 mg/kg | –
11 | c1ccc2c(c1)C(=NCCN1CCOCC1)c1ccccc1C1CC21 (stereo unspecified) | > 125 mg/kg | > 324 mg/kg | 200 mg/kg | > 324 mg/kg | > 324 mg/kg | > 324 mg/kg | – | ED50 (Mus musculus [17]): 79 mg/kg
12 | c1ccc2c(c1)C(=NCCN1CCCC1)c1ccccc1C1CC21 (stereo unspecified) | > 125 mg/kg | > 324 mg/kg | 60 mg/kg | 200 mg/kg | 300 mg/kg | 7 mg/kg | > 125 mg/kg | –
13 | CN(C)CCCN=C1c2ccccc2CCc2ccccc21 | – | > 324 mg/kg | 60 mg/kg | > 324 mg/kg | 36 mg/kg | 20 mg/kg | – | ED50 (Mus musculus [18]): 24 mg/kg; ED50 (Mus musculus [19]): 34 mg/kg
14 | CN(C)CC/N=C1\c2ccccc2CN(C)c2ccccc21 | – | > 324 mg/kg | 60 mg/kg | 200 mg/kg | 60 mg/kg | 60 mg/kg | – | ED50 (Mus musculus [20]): 22 mg/kg; ED50 (Mus musculus [21]): 11 mg/kg
15 | CN(C)CCN=C1c2ccccc2C2C(c3ccccc31)C2(F)F (stereo unspecified) | – | > 324 mg/kg | 60 mg/kg | 200 mg/kg | > 324 mg/kg | 200 mg/kg | – | ED50 (Mus musculus [22]): 12.5 mg/kg; ED50 (Mus musculus [23]): 3.7 mg/kg
16 | CN(C)CCN=C1c2ccccc2C2C(c3ccccc31)C2(Cl)Cl (stereo unspecified) | > 125 mg/kg | > 324 mg/kg | 200 mg/kg | > 324 mg/kg | > 324 mg/kg | > 324 mg/kg | > 125 mg/kg | –
